Tests used:
[1] = Inhibition of recombinant EpsteinBarr virus Transmembrane domain 5 of latent membrane protein 1 transformed into Escherichia coli FHK12 cells assessed as disruption of oligomerization by measuring ToxR transcription activity assay; design: species or system human gammaherpesvirus 4
[2] = test system: Escherichia coli; assay: Antibacterial activity against Escherichia coli FHK12; type: ADME, organism-based
Summary of the method: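 FHK12 E. coli transformed by heat shock (42 °C, 90 s) with the ToxR7-TMD-5 plasmid. Grown in LB with 0.0025% arabinose and 30 µg/mL chloramphenicol plus a range of test-compound concentrations, shaken at 37 °C for 20 h, five replicate cultures. Growth read as OD at 600 nm.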

[3] = Binding affinity to EpsteinBarr virus Transmembrane domain 5 of latent membrane protein 1 assessed as dissociation constant by spectrofluorimetric analysis; design: species or system human gammaherpesvirus 4
[4] = Apparent permeability in dog MDCK cells measured after 150 mins; type: ADME, cell-based, Canis lupus familiaris
Summary of the method: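 MDCK cells (passage 20-35) seeded at 5×10^4 cells/well on 0.4 µm Transwell inserts and grown 4-5 days to confluence. Monolayers washed with HBSS pH 7.4 and equilibrated 30 min. Compound added apically or basolaterally; receiver side sampled at 150 min, then frozen and lyophilized. TEER checked afterward for monolayer integrity.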

[5] = test system: human gammaherpesvirus 4; assay: Potency index, ratio of IC50 of pentamidine to IC50 of compound for inhibition of recombinant EpsteinBarr virus Transmembrane domain 5 of latent membrane protein 1 transformed into FHK12 cells by ToxR assay
Summary of the method: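 ToxR7-TMD-5 plasmid heat-shocked into FHK12 E. coli; cultures in LB with 0.0025% arabinose and 30 µg/mL chloramphenicol with graded compound concentrations, five replicates, shaken 37 °C for 20 h. Cells lysed with Z buffer/SDS, then ONPG (0.4% w/v) added; β-galactosidase followed at 405 nm for 20 min at 28 °C.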

Compound | IC50 [2] [µM] | Papp at 2.5 h [4] [×10⁻⁶ cm/s] | IC50 [1] [µM] | Kd [3] [µM] | Ratio IC50 [5]
N=C(N)c1ccc(NCCCCCNc2ccc(C(=N)N)cc2)cc1 | > 200 |  | 31.2 | 7.3 | 
N=C(N)c1ccc(C(=O)NCCCNC(=O)c2ccc(C(=N)N)cc2)cc1 | > 200 | 1.07 | > 200 |  | 
N=C(N)c1ccc(NC(=O)CCC(=O)Nc2ccc(C(=N)N)cc2)cc1 | > 200 |  | 112 | 13.5 | 

More lines, main results first:

IC50 [2] [µM] | Papp at 2.5 h [4] [×10⁻⁶ cm/s] | Compound | IC50 [1] [µM] | Kd [3] [µM] | Ratio IC50 [5]
56.4 | 4.28 | N=C(N)c1ccc(NC(=O)CCCC(=O)Nc2ccc(C(=N)N)cc2)cc1 | 0.6 | 2.6 | 15
> 200 |  | N=C(N)c1ccc(NC(=O)CCCCC(=O)Nc2ccc(C(=N)N)cc2)cc1 | 42 | 8.9 | 
